Experimental data reported in ChEMBL document CHEMBL1136717, “Trypanocidal activity of conformationally restricted pentamidine congeners” (J Med Chem, 2003).
pIC50: −log10 of the molar value. Activity calls are given as the source filed them. The rule behind the calls is not given here.

Experiments:
Mus musculus [1] = assay: Ratio of number of cured to that of total after intraperitoneal administration (25 mg/kg) once a day for 3 days in mouse infected with Trypanosoma brucei (EATRO Lab 110); (3/3 of animals were cured); format: functional, organism-based
Trypanosoma brucei [2] = assay: Mean survival dose (1.0 mg/kg) after intraperitoneal administration once a day for 3 days in mouse infected with Trypanosoma brucei (EATRO Lab 110); format: functional
How it was run: (§1)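 Female Swiss-Webster mice (20 g) infected ip with 2.5×10^5 trypanosomes from rat blood; treatment began 24 h later. Drug dissolved in distilled water, given ip once daily for 3 days, three mice per dose. Tail blood smears checked weekly. MSD is the mean survival of mice dying of infection, excluding cures. Cure means survival >30 days beyond the last control death with a clear smear.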

Mus musculus [3] = assay: Ratio of number of cured to that of total after intraperitoneal administration (10.0 mg/kg) once a day for 3 days in mouse infected with Trypanosoma brucei (EATRO Lab 110); (3/3 of animals were cured); format: functional, organism-based
Trypanosoma brucei [4] = assay: Mean survival dose (2.5 mg/kg) after intraperitoneal administration once a day for 3 days in mouse infected with Trypanosoma brucei (EATRO Lab 110); format: functional; how it was run: as §1
Calf thymus DNA = assay: DNA binding affinity using calf thymus DNA.; format: nucleic-acid assay; settings: Bos taurus
How it was run: (§2)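 Thermal denaturation of calf thymus DNA or poly(dA-dT) at a 1:5 compound to base pair ratio. Binding affinity is reported as ΔTm, the shift in the midpoint (Tm) of the melting curve.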

Mus musculus [5] = assay: Ratio of number of cured to that of total after intraperitoneal administration (5.0 mg/kg) once a day for 3 days in mouse infected with Trypanosoma brucei (EATRO Lab 110); (2/3 of animals were cured); format: functional, organism-based
Trypanosoma brucei [6] = assay: In vitro inhibitory concentration against mice infected with Trypanosoma brucei pentamidine-sensitive strain (EATRO Lab 110).; format: functional, organism-based
Trypanosoma brucei [7] = assay: Mean survival dose (5.0 mg/kg) after intraperitoneal administration once a day for 3 days in mouse infected with Trypanosoma brucei (EATRO Lab 110); format: functional; how it was run: as §1
Mus musculus [8] = assay: Ratio of number of cured to that of total after intraperitoneal administration (2.5 mg/kg) once a day for 3 days in mouse infected with Trypanosoma brucei (EATRO Lab 110); (1/3 of animals were cured); format: functional, organism-based
Mus musculus [9] = assay: Ratio of number of cured to that of total after intraperitoneal administration (1.0 mg/kg) once a day for 3 days in mouse infected with Trypanosoma brucei (EATRO Lab 110);(0/3 of animals were cured); format: functional, organism-based
Nucleic Acid = assay: DNA binding affinity using poly(dA-dT).; format: nucleic-acid assay; how it was run: as §2
[10] = test system: Trypanosoma brucei rhodesiense; assay: In vitro inhibitory concentration against mouse infected with Trypanosoma brucei rhodesiense (KETRI 269)
Trypanosoma brucei [11] = assay: In vitro inhibitory concentration against mouse infected with Trypanosoma brucei rhodesiense (kETRI 243As-10-3); format: functional, organism-based
Trypanosoma brucei [12] = assay: In vitro inhibitory concentration against mice infected with Trypanosoma brucei rhodesiense (KETRI 243).; format: functional, organism-based
Trypanosoma brucei [13] = assay: Mean survival dose (25.0 mg/kg) after intraperitoneal administration once a day for 3 days in mouse infected with Trypanosoma brucei (EATRO Lab 110); Compound was toxic.; format: functional; how it was run: as §1
Mus musculus [14] = assay: Ratio of number of cured to that of total after intraperitoneal administration (1.0 mg/kg) once a day for 3 days in mouse infected with Trypanosoma brucei (EATRO Lab 110); (0/3 of animals were cured); format: functional, organism-based
Mus musculus [15] = assay: Ratio of number of cured to that of total after intraperitoneal administration (5.0 mg/kg) once a day for 3 days in mouse infected with Trypanosoma brucei (EATRO Lab 110); (3/3 of animals were cured); format: functional, organism-based
Mus musculus [16] = assay: Ratio of number of cured to that of total after intraperitoneal administration (2.5 mg/kg) once a day for 3 days in mouse infected with Trypanosoma brucei (EATRO Lab 110); (3/3 of animals were cured); format: functional, organism-based
Mus musculus [17] = assay: Ratio of number of cured to that of total after intraperitoneal administration (25 mg/kg) once a day for 3 days in mouse infected with Trypanosoma brucei (EATRO Lab 110); (0/3 of animals were cured); format: functional, organism-based
Mus musculus [18] = assay: Ratio of number of cured to that of total after intraperitoneal administration (2.5 mg/kg) once a day for 3 days in mouse infected with Trypanosoma brucei (EATRO Lab 110); (0/3 of animals were cured); format: functional, organism-based
Mus musculus [19] = assay: Ratio of number of cured to that of total after intraperitoneal administration (5.0 mg/kg) once a day for 3 days in mouse infected with Trypanosoma brucei (EATRO Lab 110); (0/3 of animals were cured); format: functional, organism-based
Trypanosoma brucei [20] = assay: Mean survival dose (10.0 mg/kg) after intraperitoneal administration once a day for 3 days in mouse infected with Trypanosoma brucei (EATRO Lab 110); format: functional; how it was run: as §1
Mus musculus [21] = assay: Ratio of number of cured to that of total after intraperitoneal administration (25 mg/kg) once a day for 3 days in mouse infected with Trypanosoma brucei (EATRO Lab 110);(3/3 of animals were cured); format: functional, organism-based
Mus musculus [22] = assay: Ratio of number of cured to that of total after intraperitoneal administration (10.0 mg/kg) once a day for 3 days in mouse infected with Trypanosoma brucei (EATRO Lab 110); (1/3 of animals were cured); format: functional, organism-based

N=C(N)c1ccc(N2CCCN(c3ccc(C(=N)N)cc3)CC2)cc1
Ratio (Mus musculus [1]): Active | MSD (Trypanosoma brucei [2]): 8.3 days | Ratio (Mus musculus [3]): Active | MSD (Trypanosoma brucei [4]): 16.5 days | DNA binding (Calf thymus DNA): 15 °C | Ratio (Mus musculus [5]): Partially active | pIC50 (Trypanosoma brucei [6]): 8.67 | MSD (Trypanosoma brucei [7]): 12 days | Ratio (Mus musculus [8]): Partially active | Ratio (Mus musculus [9]): inactive | DNA binding (Nucleic Acid): 23.1 °C | pIC50 [10]: 8.15 | pIC50 (Trypanosoma brucei [11]): 8.48 | pIC50 (Trypanosoma brucei [12]): 8.57

CC(C)(C)/N=C(\N)c1ccc(N2CCCN(c3ccc(/C(N)=N/C(C)(C)C)cc3)CC2)cc1
DNA binding (Calf thymus DNA): 4.1 °C | pIC50 (Trypanosoma brucei [6]): < 6.00 | DNA binding (Nucleic Acid): 7.4 °C | pIC50 (Trypanosoma brucei [11]): < 6.00 | pIC50 (Trypanosoma brucei [12]): < 6.00

c1cc(C2=NCCN2)ccc1CC1CCN(c2ccc(C3=NCCN3)cc2)CC1
DNA binding (Calf thymus DNA): 21 °C | pIC50 (Trypanosoma brucei [6]): 6.77 | DNA binding (Nucleic Acid): 33.9 °C | pIC50 [10]: 6.81 | pIC50 (Trypanosoma brucei [11]): 7.06 | pIC50 (Trypanosoma brucei [12]): 6.73

N=C(N)c1ccc(OCCCCCOc2ccc(C(=N)N)cc2)cc1 [PENTAMIDINE]
DNA binding (Calf thymus DNA): 11.1 °C | pIC50 (Trypanosoma brucei [6]): 9.10 | DNA binding (Nucleic Acid): 20.6 °C | pIC50 [10]: 8.49 | pIC50 (Trypanosoma brucei [11]): 8.30 | pIC50 (Trypanosoma brucei [12]): 8.51

N=C(N)c1ccc(OC[C@@H]2C[C@H]2COc2ccc(C(=N)N)cc2)cc1
DNA binding (Calf thymus DNA): 11.1 °C | pIC50 (Trypanosoma brucei [6]): 8.03 | DNA binding (Nucleic Acid): 20.3 °C | pIC50 [10]: 7.81 | pIC50 (Trypanosoma brucei [11]): 9.77 | pIC50 (Trypanosoma brucei [12]): 7.35

N=C(NCCO)c1ccc(N2CCCN(c3ccc(/C(N)=N/CCO)cc3)CC2)cc1
DNA binding (Calf thymus DNA): 11.1 °C | pIC50 (Trypanosoma brucei [6]): < 6.00 | DNA binding (Nucleic Acid): 14.7 °C | pIC50 (Trypanosoma brucei [11]): < 6.00 | pIC50 (Trypanosoma brucei [12]): < 6.00

c1cc(N2CCN(c3ccc(C4=NCCN4)cc3)CC2)ccc1C1=NCCN1
MSD (Trypanosoma brucei [13]): 19.7 days | MSD (Trypanosoma brucei [2]): 10.3 days | Ratio (Mus musculus [3]): Active | DNA binding (Calf thymus DNA): 15 °C | Ratio (Mus musculus [14]): inactive | pIC50 (Trypanosoma brucei [6]): 7.73 | Ratio (Mus musculus [15]): Active | Ratio (Mus musculus [16]): Active | DNA binding (Nucleic Acid): 19.4 °C | pIC50 [10]: 7.89 | Ratio (Mus musculus [17]): inactive | pIC50 (Trypanosoma brucei [11]): 7.00 | pIC50 (Trypanosoma brucei [12]): 7.87

N=C(N)c1ccc(NC(=O)c2cccc(C(=O)Nc3ccc(C(=N)N)cc3)n2)cc1
DNA binding (Calf thymus DNA): 7.1 °C | pIC50 (Trypanosoma brucei [6]): < 6.00 | DNA binding (Nucleic Acid): 15.9 °C | pIC50 [10]: < 6.00 | pIC50 (Trypanosoma brucei [11]): < 6.00 | pIC50 (Trypanosoma brucei [12]): < 6.00

CC(C)/N=C(\N)c1ccc(N2CCCN(c3ccc(/C(N)=N/C(C)C)cc3)CC2)cc1
DNA binding (Calf thymus DNA): 13.8 °C | pIC50 (Trypanosoma brucei [6]): < 6.00 | DNA binding (Nucleic Acid): 20 °C | pIC50 (Trypanosoma brucei [11]): 6.90 | pIC50 (Trypanosoma brucei [12]): 6.05

C(=C1CCN(Cc2ccc(C3=NCCN3)cc2)CC1)c1ccc(C2=NCCN2)cc1
DNA binding (Calf thymus DNA): 17 °C | pIC50 (Trypanosoma brucei [6]): 6.27 | DNA binding (Nucleic Acid): 19.4 °C | pIC50 [10]: 6.58 | pIC50 (Trypanosoma brucei [11]): 7.05 | pIC50 (Trypanosoma brucei [12]): 6.33

c1cc(C2=NCCN2)ccc1CC1CCCN(c2ccc(C3=NCCN3)cc2)C1 (stereo not given)
DNA binding (Calf thymus DNA): 9.9 °C | pIC50 (Trypanosoma brucei [6]): 7.07 | DNA binding (Nucleic Acid): 14.1 °C | pIC50 [10]: 7.82 | pIC50 (Trypanosoma brucei [11]): 7.10 | pIC50 (Trypanosoma brucei [12]): 7.07

C(=C1\CCCN(c2ccc(C3=NCCN3)cc2)C1)/c1ccc(C2=NCCN2)cc1
DNA binding (Calf thymus DNA): 12 °C | pIC50 (Trypanosoma brucei [6]): 7.15 | DNA binding (Nucleic Acid): 15.5 °C | pIC50 [10]: 7.06 | pIC50 (Trypanosoma brucei [11]): 7.08 | pIC50 (Trypanosoma brucei [12]): 7.08

CCCCNC(=N)c1ccc(N2CCCN(c3ccc(C(=N)NCCCC)cc3)CC2)cc1
DNA binding (Calf thymus DNA): 11.8 °C | pIC50 (Trypanosoma brucei [6]): 6.74 | DNA binding (Nucleic Acid): 13.3 °C | pIC50 (Trypanosoma brucei [11]): 7.11 | pIC50 (Trypanosoma brucei [12]): 7.10

c1cc(N2CCCN(c3ccc(C4=NCCN4)cc3)CC2)ccc1C1=NCCN1
MSD (Trypanosoma brucei [2]): 4.7 days | MSD (Trypanosoma brucei [4]): 4.3 days | DNA binding (Calf thymus DNA): 15 °C | Ratio (Mus musculus [18]): inactive | Ratio (Mus musculus [14]): inactive | Ratio (Mus musculus [19]): inactive | pIC50 (Trypanosoma brucei [6]): 7.56 | MSD (Trypanosoma brucei [7]): 7.7 days | MSD (Trypanosoma brucei [20]): 14 days | Ratio (Mus musculus [21]): Active | DNA binding (Nucleic Acid): 24 °C | pIC50 [10]: 6.81 | pIC50 (Trypanosoma brucei [11]): 7.64 | Ratio (Mus musculus [22]): Partially active | pIC50 (Trypanosoma brucei [12]): 7.28

N=C(NC1CC1)c1ccc(N2CCCN(c3ccc(C(=N)NC4CC4)cc3)CC2)cc1
DNA binding (Calf thymus DNA): 15.3 °C | pIC50 (Trypanosoma brucei [6]): 6.06 | DNA binding (Nucleic Acid): 23.6 °C | pIC50 (Trypanosoma brucei [11]): 6.07 | pIC50 (Trypanosoma brucei [12]): 6.09

O=C(Nc1ccc(C2=NCCN2)cc1)C1C[C@H]1C(=O)Nc1ccc(C2=NCCN2)cc1 (stereo not given in full)
DNA binding (Calf thymus DNA): 6 °C | pIC50 (Trypanosoma brucei [6]): < 6.00 | DNA binding (Nucleic Acid): 9.6 °C | pIC50 [10]: < 6.00 | pIC50 (Trypanosoma brucei [11]): 6.09 | pIC50 (Trypanosoma brucei [12]): 6.36
